An excerpt weighted towards active compounds, which were near 4.6% of everything screened.
CHO parental Ca = counter-screen for OX1R antagonists: effect in parental CHO cells. parental CHO-K1, ATP-induced calcium, Fluo-8 fluorescence. 330,000 tested, 0.63% active. inhibition, % at 5.6 µM. AID 463079;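 active means inhibition above that plate's mean sample inhibition plus 3 SD, cut at about 26% in these data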;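 further: 0% = ATP-challenged DMSO wells and 100% = DMSO wells without ATP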
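Test system: untransfected parental CHO cell line; also added: ATP stimulus; dosing: 5.6 µM, single dose; signal: calcium-sensitive Fluo-8 fluorescence; measure: percent inhibition of ATP-evoked calcium rise, normalized to controls; benchmarks: low control ATP plus DMSO, high control DMSO only; replication: one well per compound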
TAAR1 ag = agonists of human TAAR1; CHO RD-HGA16 TAAR1, Fluo-8 calcium fluorescence; vehicle wells 0%, saturating PEA agonist 100%; activation, % at 3 µM; 360,000 tested, 0.99% active; AID 624467;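 active means activation above the mean activation of all test compounds in the run plus 3 SD, cut at about 38% in these data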
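Test system: RD-HGA16 (CHO) cells co-expressing Gα16 and hTAAR1 | Doses: Single dose, 3 µM | Schedule: 17-24 h seeding, 75 min 37 °C dye, 30 min RT | Evaluation: % activation from peak over basal fluorescence ratio, DMSO-to-PEA scaled | Technique: Kinetic Fluo-8 calcium fluorescence | Benchmarks: Low control DMSO, high control PEA (EC100)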
OX1R antag-1 = OX1R (human) antagonism; O43613; OX1R-expressing cells, FRET antagonist read-out; inhibition, % at 6.6 µM; 330,000 tested, 1.8% active; in the data active means inhibition mostly above about 38%, no sharp cut-off; inactive means mostly below about 40%;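 further: 0% = agonist challenge alone and 100% = reference antagonist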
TAAR1 antagonist = human TAAR1 antagonism; Q96RJ0; CHO RD-HGA16 TAAR1, Fluo-8 calcium fluorescence, antagonist; inhibition, % at 3 µM; 360,000 tested, 1.5% active;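 active means inhibition above a per-plate cutoff, the mean inhibition of test compounds on that plate plus 3 SD, cut at about 49% in these data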;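 further: 0% = DMSO plus EC80 beta-PEA response and 100% = DMSO alone without agonist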
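Test system: CHO RD-HGA16 cells bearing hTAAR1 | Reagent: β-PEA, EC80 | Compound dosing: 3 µM, single point | Schedule: Dye loading 75 min at 37 °C, then 30 min room temperature | Signal: Calcium fluorescence with Fluo-8 | Evaluation: Percent inhibition of PEA-evoked calcium signal, max/basal emission ratio | Control set: DMSO-only wells and EC80 β-PEA-stimulated wells | Repeats: Singlicate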
GPR7 antagonist = antagonists of human GPR7 (neuropeptides B/W receptor 1); P48145; GPR7-expressing cells, fluorescence antagonist assay; inhibition, % at 4.4 µM; 290,000 tested, 1.1% active; in the data active means inhibition above about 16%, passing the limit was not always enough;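 further: cells stimulated with the agonist NPW; 0% = agonist with vehicle and 100% = vehicle without agonist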
Target sequence (P48145 whole entry, looked up): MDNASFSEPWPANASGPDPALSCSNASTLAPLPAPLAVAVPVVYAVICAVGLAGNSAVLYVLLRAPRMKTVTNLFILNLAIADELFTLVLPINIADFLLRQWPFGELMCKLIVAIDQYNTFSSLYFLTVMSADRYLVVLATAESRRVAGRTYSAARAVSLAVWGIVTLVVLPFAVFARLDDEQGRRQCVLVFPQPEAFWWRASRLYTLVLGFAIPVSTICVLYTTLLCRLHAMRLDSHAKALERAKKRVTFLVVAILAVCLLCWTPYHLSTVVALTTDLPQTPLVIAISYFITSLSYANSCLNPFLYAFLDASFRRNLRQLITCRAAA
OX1R antag-2 = blocks the human orexin 1 receptor. inhibition, % at 5 µM. O43613. 330,000 tested, 0.43% active. CHO/OX1R cells, Fluo-8 calcium fluorescence, orexin A. AID 434989;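 active means inhibition above its plate's threshold, mean inhibition of all tested compounds on the plate plus 3 SD, cut at about 37% in these data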;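 further: 0% = orexin A challenge wells and 100% = SB-334867-A antagonist wells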
TAAR1 ag conf = confirmation of human TAAR1 agonists. 2,400 tested, 82% active. activation, % at 3 µM. shares compounds with TAAR1 ag. CHO RD-HGA16 TAAR1, Fluo-8 calcium fluorescence; scaled: DMSO 0%, maximal phenethylamine 100%;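 active means activation above a cutoff set at the run's mean compound activation plus 3 SD, cut at about 39% in these data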
Ga16 nonsel ag = nonselective agonist in parental cells, TAAR1 agonist counter-screen. activation, % at 3 µM. 2,400 tested, 50% active. shares compounds with TAAR1 ag. CHO-Ga16 parental, Fluo-8 calcium fluorescence; normalized to maximal ATP response, DMSO zero;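 active means activation above the run cutoff, the mean activation over all tested wells plus 3 SD, cut at about 12% in these data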;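 further: 0% = DMSO wells and 100% = maximal ATP response on the peak over basal ratio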
TAAR1 desensitize = human TAAR1 agonist that also desensitizes the receptor. shares compounds with TAAR1 ag. CHO RD-HGA16 hTAAR1, Fluo-8 calcium, beta-PEA response inhibition. inhibition, % at 3 µM. 2,400 tested, 46% active. AID 651951;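 active means inhibition above the run cutoff, the mean inhibition of all test compounds plus 3 SD, cut at about 49% in these data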;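 further: beta-PEA stimulus applied at its EC80; loss of beta-PEA calcium signal after compound pretreatment read as receptor desensitization; 0% = DMSO with beta-PEA at EC80 and 100% = DMSO alone without agonist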
Ga16 nonsel ant = nonselective Ga16 antagonism, counter-screen; shares compounds with TAAR1 ag; CHO-Ga16 ATP-induced calcium, Fluo-8 fluorescence; inhibition, % at 3 µM; 2,400 tested, 39% active;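 active means inhibition above the plate's mean compound inhibition plus 3 SD, computed per plate, cut at about 22% in these data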;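 further: 0% = EC80 ATP with DMSO and 100% = DMSO wells without ATP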
Active calls of the source: *; · = no result shown.

SMILES | CHO parental Ca | TAAR1 ag | OX1R antag-1 | TAAR1 antagonist | GPR7 antagonist | OX1R antag-2 | TAAR1 ag conf | Ga16 nonsel ag | TAAR1 desensitize | Ga16 nonsel ant
COc1cccc(NC(=O)N2CCc3ccccc3C2)c1 | -2.0 | 46.5* | 11.3 | -0.6 | 2.1 | -20.2 | 52.9* | 1.2 | 13.6 | 10.2
O=C1NN=C2CCCCCCCCCCC12 (stereo not drawn) | · | 1.6 | · | -17.9 | · | · | · | · | · | ·
CC(C)c1[nH]nc2c1C(c1ccccc1)N(Cc1ccccc1)C2=O (stereo not drawn) | · | 6.9 | · | -2.9 | · | · | · | · | · | ·
CCC(c1nnnn1Cc1ccco1)N(CCc1ccccc1)Cc1cc2cc(C)ccc2[nH]c1=O (stereo not drawn) | -34.0 | · | 14.3 | · | · | -26.9 | · | 2.8 | · | 5.8
COc1ccc(-c2cc(CNc3nc4cc(-c5ccccc5C)sc4c(=O)n3C)on2)cc1 | · | 2.4 | · | -8.5 | · | · | · | · | · | ·
COCCOc1cc(Nc2nnc(C(F)(F)F)s2)c(Cl)cc1Cl | 3.3 | 6.6 | 21.5 | 4.7 | -10.3 | -23.9 | · | · | · | ·
CSc1ccc(C(=O)NC2CCSc3ccccc32)cc1 (stereo not drawn) | -17.3 | 64.7* | 7.7 | 89.3* | 22.7 | -1.8 | 52.6* | 47.6* | 66.1* | 62.4*
Cc1ccccc1C(=O)NNC(=S)NC(=O)c1ccc(Cl)cc1Cl | 2.1 | 181.3* | 13.3 | 108.9* | -3.6 | 22.5 | 132.4* | 103.1* | 104.1* | 80.7*
Cc1ccn2c(c1)nc(=S)n2C(=O)c1ccccc1 | -10.9 | 2.4 | 13.3 | -14.5 | 2.5 | -6.5 | · | · | · | ·
Cc1cc(=O)[nH]c(SCC(=O)N2CCc3ccccc3C2)n1 | -13.1 | 77.1* | 2.6 | 56.2* | -7.3 | -15.7 | 77.3* | 5.3 | 20.3 | 11.9
COC(=O)c1cnc(Nc2nc(C(N)c3ccccc3Cl)cs2)nc1C(F)(F)F (stereo not drawn) | · | 60.3* | · | 40.8 | · | · | 68.3* | 36.0* | 28.8 | 28.5*
CN(Cc1ccccc1)C(=O)c1ccc(Nc2nc(C(N)Cc3ccc(C(F)(F)F)cc3)cs2)nc1 (stereo not drawn) | · | 64.1* | · | 74.9* | · | · | 58.9* | 29.9* | 62.9* | 69.7*
Cc1cc(C)c2c(=O)n(CC(=O)Nc3ccc(Cl)cc3)sc2n1 | 56.0* | 86.7* | 10.2 | 80.1* | -7.6 | 45.2* | 100.0* | 60.9* | 87.3* | 68.1*
O=C(NCCc1ccccc1)c1cc2ncc(Br)cn2n1 | -2.6 | 47.6* | 21.2 | 0.7 | 5.6 | -10.9 | 57.1* | 1.4 | 21.9 | 11.8
CN(C)CC(O)COc1cccc(OCC(O)CN(C)C)c1 (stereo not drawn) | 6.6 | 3.0 | 11.5 | 9.8 | -8.7 | -6.0 | · | · | · | ·
O=C(NCc1ccccc1)[C@@H]1CCCN1C(=O)[C@H]1CCCN1C(=O)C1CCCCC1 | · | -1.4 | · | 10.3 | · | · | · | · | · | ·
OC[C@@H]1CN(Cc2cccc(C(F)(F)F)c2)C[C@H](n2cnc3c(NCc4ccc(F)cc4)ncnc32)O1 | · | 8.3 | · | 29.9 | · | · | · | · | · | ·
CCOC(=O)c1c(C)[nH]c(C(=O)COC(=O)c2cnccn2)c1C | -11.8 | 74.2* | -1.7 | 12.6 | · | -12.3 | -0.3 | 1.5 | 6.7 | 13.0
CCC(C)COC(c1ccccc1)(c1ccccc1)C(Oc1nc(C)cc(C)n1)C(=O)O (stereo not drawn) | -24.8 | 80.5* | 16.4 | 8.2 | -5.2 | -12.6 | 128.3* | 85.5* | 14.1 | 8.5
Nc1ccc2ccc(N)cc2c1 | · | 2.9 | · | -2.6 | · | · | · | · | · | ·
CC1=CC(C)(C)N(C(=O)c2ccccc2)c2ccc(C)cc21 | · | 65.3* | · | 52.2* | 12.5 | · | 71.0* | 42.5* | 68.9* | 52.5*
